ChEMBL document CHEMBL1833842, “1,3-Dihydro-2H-indol-2-ones derivatives: design, synthesis, in vitro antibacterial, antifungal and antitubercular study” (2011)
Values after ≈ are worked out from the molar mass of the structure shown.

Experiments:
Format in all cases: functional
Pseudomonas aeruginosa = test: Antibacterial activity against 10^8 CFU/mL Pseudomonas aeruginosa MTCC 1688 by broth microdilution method
How it was run: (§1)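 MTCC bacterial strains from IMTECH Chandigarh were grown in Mueller-Hinton broth, which was also used to dilute the compounds. Inoculum was turbidity-adjusted to 10⁸ CFU/mL, and DMSO served as diluent. Compounds from a 2000 stock were screened first at 500, 250 and 125; actives were retested in a second dilution series. Tubes were incubated overnight at 37 °C, and MIC was the lowest concentration with no visible growth. Clear tubes were subcultured overnight at 37 °C to tell bacteriostatic from bactericidal.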

Salmonella typhi = test: Antibacterial activity against 10^8 CFU/mL Salmonella typhi MTCC 98 by broth microdilution method
How it was run: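 Broth microdilution in Mueller-Hinton broth with MTCC strains, inoculum adjusted by turbidity to 10⁸ CFU/mL. Compounds were diluted from DMSO. Primary screen used 500, 250 and 125 concentrations, and actives were serially diluted further. Tubes were incubated overnight at 37 °C. MIC was the lowest concentration with no visible growth. Clear tubes were subcultured overnight at 37 °C to judge bacteriostatic versus bactericidal.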

Staphylococcus aureus = test: Antibacterial activity against 10^8 CFU/mL Staphylococcus aureus MTCC 96 by broth microdilution method; how it was run: as §1
Bacillus subtilis = test: Antibacterial activity against 10^8 CFU/mL Bacillus subtilis MTCC 441 by broth microdilution method; how it was run: as §1
Escherichia coli = test: Antibacterial activity against 10^8 CFU/mL Escherichia coli MTCC 443 by broth microdilution method; how it was run: as §1
Klebsiella pneumoniae = test: Antibacterial activity against 10^8 CFU/mL Klebsiella pneumoniae MTCC 109 by broth microdilution method; how it was run: as §1
Streptococcus pyogenes = test: Antibacterial activity against 10^8 CFU/mL Streptococcus pyogenes MTCC 442 by broth microdilution method; how it was run: as §1
Candida albicans = test: Antifungal activity against 10^8 CFU/mL Candida albicans MTCC 227 by broth microdilution method
How it was run: (§2)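 Fungal MTCC cultures came from IMTECH Chandigarh. Mueller-Hinton broth served as growth and dilution medium, with DMSO as diluent. Inoculum was set to 10⁸ CFU/mL by turbidity. Serial dilutions from a 2000 stock gave a primary screen at 500, 250 and 125, followed by a secondary dilution series for actives. MIC was the lowest concentration inhibiting growth.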

Aspergillus niger = test: Antifungal activity against 10^8 CFU/mL Aspergillus niger MTCC 282 by broth microdilution method; how it was run: as §2
Aspergillus clavatus = test: Antifungal activity against 10^8 CFU/mL Aspergillus clavatus MTCC 1323 by broth microdilution method; how it was run: as §2
[1] = test system: Mycobacterium tuberculosis; test: Antituberculosis activity against 5 x 10^4 inoculum per tube Mycobacterium tuberculosis H37Rv after 24 hrs by Lowenstein-Jensen method
How it was run: (§3)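 Conventional Lowenstein-Jensen method. Compound dilutions were made from a DMSO stock and added to liquid L-J medium, which was sterilized by inspissation. Tubes were incubated 24 h at 37 °C, then streaked with H37Rv (5 × 10⁴ bacilli per tube) harvested into 0.85% saline. Growth was checked at 12, 22 and 28 days at 37 °C against medium-only controls. MIC was the concentration giving no colonies or <20 colonies.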

[2] = test system: Mycobacterium tuberculosis; test: Antituberculosis activity against 5 x 10^4 bacilli per tube Mycobacterium tuberculosis H37Rv assessed as growth inhibition at 1000 ug/mL incubated for 24 hrs measured after 28 days; settings: read-out: GI; how it was run: as §3
[3] = test system: Mycobacterium tuberculosis; test: Antituberculosis activity against 5 x 10^4 inoculum per tube Mycobacterium tuberculosis H37Rv assessed as growth inhibition at 500 ug/mL incubated for 24 hrs measured after 28 days; settings: read-out: GI; how it was run: as §3
[4] = test system: Mycobacterium tuberculosis; test: Antituberculosis activity against 5 x 10^4 bacilli per tube Mycobacterium tuberculosis H37Rv assessed as growth inhibition at 25 ug/mL incubated for 24 hrs measured after 28 days; settings: read-out: GI; how it was run: as §3

Compound | MIC99 (Pseudomonas aeruginosa) | MIC99 (Salmonella typhi; Salmonella enterica subsp. enterica serovar Typhi) | MIC99 (Staphylococcus aureus) | MIC99 (Bacillus subtilis) | MIC99 (Escherichia coli) | MIC99 (Klebsiella pneumoniae) | MIC99 (Streptococcus pyogenes) | MIC99 (Salmonella typhi; Salmonella enterica) | MIC (Candida albicans) | MIC (Aspergillus niger) | MIC (Aspergillus clavatus) | MIC [1] | inhibition of growth at 1000 µg/mL [2] | inhibition of growth at 500 µg/mL [3] | inhibition of growth at 25 µg/mL [4]
GENTAMICIN | 1 µg/mL | 1 µg/mL | 0.25 µg/mL | 0.5 µg/mL | 0.05 µg/mL | 0.05 µg/mL | 0.5 µg/mL | – | – | – | – | – | – | – | –
CC1=C(c2nnc(/N=C3\C(=O)Nc4ccccc43)s2)C(c2ccccc2)NC(=O)N1 (stereo unspecified) | 250 µg/mL (≈ 600 µM) | – | 500 µg/mL (≈ 1200 µM) | 500 µg/mL (≈ 1200 µM) | 500 µg/mL (≈ 1200 µM) | 250 µg/mL (≈ 600 µM) | 500 µg/mL (≈ 1200 µM) | 250 µg/mL (≈ 600 µM) | 250 µg/mL (≈ 600 µM) | 250 µg/mL (≈ 600 µM) | 250 µg/mL (≈ 600 µM) | 1000 µg/mL (≈ 2400 µM) | 98% | – | –
CCn1cc(C(=O)O)c(=O)c2cc(F)c(N3CCNCC3)cc21 [NORFLOXACIN] | 10 µg/mL (≈ 31.3 µM) | – | 10 µg/mL (≈ 31.3 µM) | 10 µg/mL (≈ 31.3 µM) | 10 µg/mL (≈ 31.3 µM) | 10 µg/mL (≈ 31.3 µM) | 10 µg/mL (≈ 31.3 µM) | 10 µg/mL (≈ 31.3 µM) | – | – | – | – | – | – | –
CC1=C(c2nnc(/N=C3\C(=O)Nc4ccc(I)cc43)s2)C(c2ccccc2)NC(=S)N1 (stereo unspecified) | 250 µg/mL (≈ 448 µM) | – | 200 µg/mL (≈ 358 µM) | 200 µg/mL (≈ 358 µM) | 250 µg/mL (≈ 448 µM) | 200 µg/mL (≈ 358 µM) | 200 µg/mL (≈ 358 µM) | 250 µg/mL (≈ 448 µM) | > 1000 µg/mL | > 1000 µg/mL | > 1000 µg/mL | 1000 µg/mL (≈ 1790 µM) | 98% | – | –
O=C(O)c1cn(C2CC2)c2cc(N3CCNCC3)c(F)cc2c1=O [CIPROFLOXACIN] | 25 µg/mL (≈ 75.4 µM) | – | 50 µg/mL (≈ 151 µM) | 50 µg/mL (≈ 151 µM) | 25 µg/mL (≈ 75.4 µM) | 25 µg/mL (≈ 75.4 µM) | 50 µg/mL (≈ 151 µM) | 25 µg/mL (≈ 75.4 µM) | – | – | – | – | – | – | –
O=C(N[C@H](CO)[C@H](O)c1ccc([N+](=O)[O-])cc1)C(Cl)Cl [CHLORAMPHENICOL] | 50 µg/mL (≈ 155 µM) | – | 50 µg/mL (≈ 155 µM) | 50 µg/mL (≈ 155 µM) | 50 µg/mL (≈ 155 µM) | 50 µg/mL (≈ 155 µM) | 50 µg/mL (≈ 155 µM) | 50 µg/mL (≈ 155 µM) | – | – | – | – | – | – | –
CC1=C(c2nnc(/N=C3\C(=O)Nc4ccc(Br)cc43)s2)C(c2ccccc2)NC(=O)N1 (stereo unspecified) | 250 µg/mL (≈ 505 µM) | – | 100 µg/mL (≈ 202 µM) | 100 µg/mL (≈ 202 µM) | 250 µg/mL (≈ 505 µM) | 200 µg/mL (≈ 404 µM) | 100 µg/mL (≈ 202 µM) | 250 µg/mL (≈ 505 µM) | 500 µg/mL (≈ 1010 µM) | 500 µg/mL (≈ 1010 µM) | > 1000 µg/mL | 500 µg/mL (≈ 1010 µM) | – | 98% | –
CC1=C(c2nnc(/N=C3\C(=O)Nc4ccc(I)cc43)s2)C(c2ccccc2)NC(=O)N1 (stereo unspecified) | 250 µg/mL (≈ 461 µM) | – | 250 µg/mL (≈ 461 µM) | 250 µg/mL (≈ 461 µM) | 250 µg/mL (≈ 461 µM) | 250 µg/mL (≈ 461 µM) | 200 µg/mL (≈ 369 µM) | 250 µg/mL (≈ 461 µM) | > 1000 µg/mL | > 1000 µg/mL | > 1000 µg/mL | 1000 µg/mL (≈ 1840 µM) | 98% | – | –
COC1=CC(=O)C[C@@H](C)[C@]12Oc1c(Cl)c(OC)cc(OC)c1C2=O [GRISEOFULVIN] | – | – | – | – | – | – | – | – | 500 µg/mL (≈ 1420 µM) | 100 µg/mL (≈ 283 µM) | 100 µg/mL (≈ 283 µM) | – | – | – | –
CC1=C(c2nnc(/N=C3\C(=O)Nc4ccc(F)cc43)s2)C(c2ccccc2)NC(=S)N1 (stereo unspecified) | 62.5 µg/mL (≈ 139 µM) | – | 62.5 µg/mL (≈ 139 µM) | 100 µg/mL (≈ 222 µM) | 62.5 µg/mL (≈ 139 µM) | 100 µg/mL (≈ 222 µM) | 100 µg/mL (≈ 222 µM) | 100 µg/mL (≈ 222 µM) | 100 µg/mL (≈ 222 µM) | 100 µg/mL (≈ 222 µM) | 100 µg/mL (≈ 222 µM) | 25 µg/mL (≈ 55.5 µM) | – | – | 99%
